Measured values reported in ChEMBL document CHEMBL4371072, “Structure-Activity Relationship Studies and Plasmodium Life Cycle Profiling Identifies Pan-Active N-Aryl-3-trifluoromethyl Pyrido[1,2- a]benzimidazoles Which Are Efficacious in an in Vivo Mouse Model of Malaria” (J Med Chem, 2019).

How the values were obtained:
[1] = tested on: Plasmodium falciparum; assay: Antiplasmodial activity against chloroquine-sensitive asexual blood stage of Plasmodium falciparum NF54 infected in human RBC assessed as reduction in [3H]hypoxanthine incorporation preincubated for 48 hrs followed by [3H]hypoxanthine addition measured after 24 hrs by liquid scintillation counting method; assay type: functional, organism-based
Summary of the method: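 Asexual blood-stage P. falciparum NF54 assay, run as a modified [3H]-hypoxanthine incorporation assay. Values are the mean of n ≥ 2 assays; determinations differing more than 3-fold were excluded. Chloroquine and artesunate served as controls.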

[2] = Metabolic stability in Balb/c mouse liver microsomes assessed as parent compound remaining at 0.1 uM after 30 mins in presence of NADPH by LC-MS/MS analysis
[3] = Half life in human liver microsomes at 0.1 uM in presence of NADPH by LC-MS/MS analysis
[4] = tested on: Plasmodium falciparum; assay: Antiplasmodial activity against chloroquine-sensitive final late stage of Plasmodium falciparum NF54-Mal8p1.16-GFP-Luc gametocytes after 24 hrs by BacTiter-Glo assay; assay type: functional, organism-based; details: NF54, 24 h
Summary of the method: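 Late-stage PfNF54 gametocytes produced in vitro; gametocytocidal IC50 via luciferase reporter and ATP bioluminescence platforms; n=3 independent biological replicates in technical triplicates, ± S.E.M.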

[5] = Metabolic stability in human liver microsomes assessed as parent compound remaining at 0.1 uM after 30 mins in presence of NADPH by LC-MS/MS analysis
[6] = tested on: CHO; assay: Cytotoxicity against CHO cells after 48 hrs by MTT assay; assay type: cell-based; details: Cricetulus griseus
[7] = Selectivity index, ratio of IC50 for CHO cells to IC50 for chloroquine-sensitive asexual blood stage of Plasmodium falciparum NF54 infected in human RBC; assay type: toxicity; details: Chinese hamster, read-out: Ratio IC50
Summary of the method: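 Selectivity index taken as the ratio of the CHO-cell IC50 to the P. falciparum NF54 IC50.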

[8] = tested on: Plasmodium berghei; assay: Antimalarial activity against liver stage form of luciferase transfected Plasmodium berghei sporozoites infected in human HuH7 cells preincubated with host cells for 1 hr followed by plasmodial infection and measured after 48 hrs by bioluminescence method; assay type: functional, organism-based; details: Huh-7
[9] = Half life in Balb/c mouse liver microsomes at 0.1 uM in presence of NADPH by LC-MS/MS analysis
[10] = target: T1, hERG (KCNH2) (Homo sapiens, UniProt Q12809); assay: Inhibition of human ERG expressed in CHO cells assessed as reduction in peak channel current at 0.3 uM by IonWork patch-clamp electrophysiology method relative to control; assay type: cell-based; details: CHO cells expressing human ERG
[11] = Resistance index, ratio of IC50 for chloroquine-resistant asexual blood stage of Plasmodium falciparum K1 infected in human RBC to IC50 for chloroquine-sensitive asexual blood stage of Plasmodium falciparum NF54 infected in human RBC; assay type: functional
[12] = target: Voltage-gated inwardly rectifying potassium channel KCNH2 (Homo sapiens, UniProt Q12809); assay: Inhibition of human ERG expressed in CHO cells assessed as reduction in peak channel current by IonWork patch-clamp electrophysiology method; assay type: cell-based
[13] = target: T1, hERG (KCNH2); assay: Inhibition of human ERG expressed in CHO cells assessed as reduction in peak channel current at 10 uM by IonWork patch-clamp electrophysiology method relative to control; assay type: cell-based; details: CHO cells expressing human ERG
Summary of the method: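 hERG potassium channel profiled by IonWorks patch-clamp electrophysiology, with 10 μM as the highest concentration tested. Values are the mean of 3 results from experiments run as biological and technical triplicates.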

[14] = tested on: Plasmodium falciparum; assay: Antiplasmodial activity against chloroquine-resistant asexual blood stage of Plasmodium falciparum K1 infected in human RBC assessed as reduction in [3H]hypoxanthine incorporation preincubated for 48 hrs followed by [3H]hypoxanthine addition measured after 24 hrs by liquid scintillation counting method; assay type: functional, organism-based
Summary of the method: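 Asexual blood-stage P. falciparum K1 (multidrug resistant) screened by modified [3H]-hypoxanthine incorporation assay; IC50 as mean of n ≥ 2 assays, replicates differing above 3-fold excluded; chloroquine and artesunate controls.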

[15] = tested on: Plasmodium berghei; assay: Antimalarial activity against GFP-fused Plasmodium berghei ANKA infected in NMRI mouse assessed as host mean survival time at 50 mg/kg, po administered consecutively at 4, 24, 48 and 72 hrs post infection; assay type: functional
Summary of the method: (§1)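 NMRI mice infected intravenously with P. berghei; oral treatment at 4, 24, 48 and 72 h post-infection (4 x 50 mg/kg), vehicle to controls; reference drug 4 x 30 mg/kg orally on four consecutive days. Parasitemia compared with untreated controls; mean survival days recorded; cure if no parasitemia 30 days after treatment.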

[16] = tested on: Plasmodium berghei; assay: Antimalarial activity against GFP-fused Plasmodium berghei ANKA infected in NMRI mouse assessed as inhibition of parasitemia at 50 mg/kg, po administered consecutively at 4, 24, 48 and 72 hrs post infection by flow cytometry relative to control; assay type: functional
Summary of the method: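 NMRI mice infected intravenously with P. berghei; oral treatment at 50 mg/kg given 4, 24, 48 and 72 h post-infection (4 x 50 mg/kg). Control mice received vehicle only. Parasitemia of treated animals compared with that of untreated controls. Mice counted as cured if no parasitemia was detected 30 days after treatment.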

[17] = Lipophilicity, log D of the compound; assay type: physicochemical; details: octanol/water
Summary of the method: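 LogD computed with ChemDraw 16.0.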

[18] = Solubility of the compound; assay type: physicochemical
[19] = tested on: Plasmodium falciparum; assay: Ratio of IC50 for late stage of Plasmodium falciparum NF54-Mal8p1.16-GFP-Luc gametocytes to IC50 for early stage of Plasmodium falciparum NF54-PfS16-GFP-Luc gametocytes; assay type: functional
[20] = tested on: Plasmodium falciparum; assay: Ratio of IC50 for early stage of Plasmodium falciparum NF54-PfS16-GFP-Luc gametocytes to IC50 for late stage of Plasmodium falciparum NF54-Mal8p1.16-GFP-Luc gametocytes; assay type: functional
[21] = tested on: Plasmodium berghei; assay: Antimalarial activity against GFP-fused Plasmodium berghei ANKA infected in NMRI mouse assessed as host mean survival time at 30 mg/kg, po administered for 4 consecutive days; assay type: functional; summary of the method: as §1
[22] = tested on: Hemozoin; assay: Inhibition of beta hematin formation after 5 hrs by NP40 detergent-based assay

Sequence of Voltage-gated inwardly rectifying potassium channel KCNH2 (Q12809 whole entry): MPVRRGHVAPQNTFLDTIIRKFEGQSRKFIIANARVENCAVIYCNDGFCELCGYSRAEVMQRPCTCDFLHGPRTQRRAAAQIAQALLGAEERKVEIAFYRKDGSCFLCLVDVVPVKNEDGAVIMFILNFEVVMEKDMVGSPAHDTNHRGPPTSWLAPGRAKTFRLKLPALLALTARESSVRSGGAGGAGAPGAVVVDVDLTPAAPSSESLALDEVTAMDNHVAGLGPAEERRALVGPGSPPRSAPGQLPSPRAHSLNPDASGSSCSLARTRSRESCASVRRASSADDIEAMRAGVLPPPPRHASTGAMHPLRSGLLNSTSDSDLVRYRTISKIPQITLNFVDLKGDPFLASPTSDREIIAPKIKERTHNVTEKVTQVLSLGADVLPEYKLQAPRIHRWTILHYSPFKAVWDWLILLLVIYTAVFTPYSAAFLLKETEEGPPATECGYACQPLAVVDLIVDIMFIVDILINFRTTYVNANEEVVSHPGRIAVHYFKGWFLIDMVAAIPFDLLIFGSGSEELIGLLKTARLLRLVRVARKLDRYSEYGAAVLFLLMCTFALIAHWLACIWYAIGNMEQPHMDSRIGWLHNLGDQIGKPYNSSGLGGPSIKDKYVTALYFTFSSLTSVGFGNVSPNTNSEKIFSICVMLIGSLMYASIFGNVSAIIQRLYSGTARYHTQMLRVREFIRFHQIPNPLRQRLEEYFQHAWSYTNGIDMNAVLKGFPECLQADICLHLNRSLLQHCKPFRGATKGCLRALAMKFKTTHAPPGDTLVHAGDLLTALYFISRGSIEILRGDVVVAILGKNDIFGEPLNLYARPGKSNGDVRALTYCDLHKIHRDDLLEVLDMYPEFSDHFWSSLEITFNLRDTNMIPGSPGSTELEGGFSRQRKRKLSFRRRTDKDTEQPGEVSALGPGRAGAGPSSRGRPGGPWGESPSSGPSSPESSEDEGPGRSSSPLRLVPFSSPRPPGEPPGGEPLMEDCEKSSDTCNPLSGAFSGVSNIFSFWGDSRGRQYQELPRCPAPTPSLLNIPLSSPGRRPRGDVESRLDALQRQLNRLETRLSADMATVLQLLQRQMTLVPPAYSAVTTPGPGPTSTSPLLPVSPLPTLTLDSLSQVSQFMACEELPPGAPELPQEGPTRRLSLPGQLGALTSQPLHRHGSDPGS
T1 sequence (Q12809 whole entry): as above

| SMILES | IC50 [1] [nM] | remaining at 0.5 h, 0.1 µM ([2]; liver microsomes) [%] | half-life at 0.1 µM ([3]; liver microsomes) [h] | IC50 [4] [nM] | remaining at 0.5 h, 0.1 µM ([5]; liver microsomes) [%] | IC50 [6] [nM] | selectivity ratio [7] | IC50 [8] [nM] | half-life at 0.1 µM ([9]; liver microsomes) [h] | inhibition at 0.3 µM [10] [%] | Ratio IC50 [11] | IC50 [12] [nM] | inhibition at 10 µM [13] [%] | IC50 [14] [nM] | further results |
| --- | --- | --- | --- | --- | --- | --- | --- | --- | --- | --- | --- | --- | --- | --- | --- |
| N#Cc1c(C(F)(F)F)cc(NCc2ccc(OC(F)(F)F)cc2)n2c1nc1cc(Cl)c(Cl)cc12 | 440 | 82 | > 2.5 | 210 | > 99 | 5020 | 11 | 190 | 1.75 |  |  |  |  |  |  |
| N#Cc1c(C(F)(F)F)cc(NCc2cccs2)n2c1nc1cc(Cl)c(Cl)cc12 | 310 |  |  | 1670 |  | 8480 | 27 | 140 |  | 6.13 | 0.45 | > 10000 | < 40 | 140 |  |
| N#Cc1c(C(F)(F)F)cc(NCc2ccccc2F)n2c1nc1cc(Cl)c(Cl)cc12 | 170 | 84 | > 2.5 | 370 | 97 | 4300 | 25 | 50 | 1.98 | 5.49 | 0.82 | > 10000 | < 40 | 140 | MST [15]: 14 days; inhibition in vivo at 50 mg/kg [16]: 99.9%; logD [17]: 4.16; solubility [18]: < 5 µM |
| Cc1ccc(CNc2cc(C(F)(F)F)c(C#N)c3nc4cc(Cl)c(Cl)cc4n23)cc1 | 400 |  |  | 600 |  | 6060 | 15 |  |  |  |  |  |  |  | remaining at 0.5 h, 0.1 µM ([2]; microsomes): 69%; half-life at 0.1 µM ([3]; microsomes): > 2.5 h; remaining at 0.5 h, 0.1 µM ([5]; microsomes): 91%; Ratio IC50 [19]: 6; Ratio IC50 [20]: 0.2; half-life at 0.1 µM ([9]; microsomes): 0.933 h |
| N#Cc1c(C(F)(F)F)cc(NCc2ccc(F)cc2)n2c1nc1cc(Cl)c(Cl)cc12 | 440 | 72 | > 2.5 | 690 | 102 | 13000 | 30 |  | 1.05 |  | 0.64 |  |  | 280 |  |
| N#Cc1c(C(F)(F)F)cc(NCc2ccc(F)cc2)n2c1nc1ccccc12 | 1270 |  |  |  |  | 45000 | 35 | 890 |  |  | 0.7 |  |  | 890 |  |
| CCN(CC)CCCC(C)Nc1ccnc2cc(Cl)ccc12 (stereo not given) [CHLOROQUINE] |  |  |  |  |  |  |  |  |  |  |  |  |  |  | MST [21]: 21 days; IC50 [22]: 18000 nM |
| N#Cc1c(C(F)(F)F)cc(NCc2ccco2)n2c1nc1cc(Cl)c(Cl)cc12 | 440 | 66 | > 2.5 | 2000 | 100 | 4840 | 10 | 60 | 0.833 | 6.82 | 0.52 | > 10000 | < 40 | 230 |  |
| N#Cc1c(C(F)(F)F)cc(NCc2ccc(OC(F)(F)F)cc2)n2c1nc1ccccc12 | 920 |  |  |  |  | > 222000 | > 241 | 480 |  |  | 0.91 |  |  | 840 |  |
| N#Cc1c(C(F)(F)F)cc(NCc2cccc(F)c2)n2c1nc1cc(Cl)c(Cl)cc12 | 190 |  |  | 270 |  | 7030 | 37 | 70 |  | 6.53 | 0.79 | > 10000 | < 40 | 150 | remaining at 0.5 h, 0.1 µM ([2]; microsomes): 84%; half-life at 0.1 µM ([3]; microsomes): > 2.5 h; remaining at 0.5 h, 0.1 µM ([5]; microsomes): 100%; Ratio IC50 [19]: 0.5; Ratio IC50 [20]: 1.2; half-life at 0.1 µM ([9]; microsomes): 1.98 h |
| N#Cc1c(C(F)(F)F)cc(NCc2ccccn2)n2c1nc1cc(Cl)c(Cl)cc12 | 1420 | 31 | 1.05 | 2480 | 72 | 750 | 0.5 |  | 0.3 |  |  |  |  |  | IC50 [22]: 59000 nM |
